Experimental data: ChEMBL document CHEMBL1122838, “GABA agonists. Resolution, absolute stereochemistry, and enantioselectivity of (S)-(+)- and (R)-(-)-dihydromuscimol” (J Med Chem, 1985)
Calls of active or inactive are those of the source. No cut-off for these calls is given here.

Key:
GABA transporter [1] = target: T1, GABA transporter (Rattus norvegicus, UniProt P31647+P23978+P31646+P48056); assay: In vitro inhibition of GABA uptake in rat brain synaptosomes
Felis catus [2] = assay: In vivo BMC-sensitive inhibitory effect on cat spinal neurons relative to that of GABA; Equal activity; type: functional, organism-based
Felis catus [3] = assay: BMC-sensitive inhibitory effect on cat spinal neurons relative to that of GABA was expressed in vivo as relative potency; Greater activity; type: functional, organism-based
GABA transporter [4] = target: T1, GABA transporter; type: functional, cell membranes, Brain, Membrane
[5] = target: GABA-A receptor; anion channel; assay: In vitro inhibition of [3H]THIP binding to Gamma-aminobutyric acid receptor in rat brain synaptic membranes; type: cell membranes, Membrane
Outline: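 Radioligand 0.005 μM [3H]THIP; rat cortical synaptic membranes (0.8–1.2 mg protein) in 0.05 M Tris-citrate pH 7.1, triplicate, 15 min at 4 °C, analogue up to 100 μM. IC50 derived from displacement; three experiments averaged per concentration.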

[6] = target: GABA-A receptor; anion channel; assay: In vitro inhibition of [3H]P4S binding to Gamma-aminobutyric acid receptor of rat brain synaptic membranes; type: cell membranes, Membrane
[7] = target: Gamma-aminobutyric acid receptor subunit gamma-1 (Rattus norvegicus, UniProt P23574); assay: In vitro inhibition of [3H]GABA binding to Gamma-aminobutyric acid receptor of rat brain synaptic membranes; type: cell membranes, Membrane
Felis catus [8] = assay: BMC-sensitive inhibitory effect on cat spinal neurons relative to that of GABA was expressed in vivo as relative potency; Less activity; type: functional, organism-based
[9] = target: GABA-A receptor; anion channel; assay: In vitro inhibition of [3H]GABA binding to rat brain synaptic membranes; type: cell membranes, Membrane
Outline: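 Rat cerebral cortex synaptic membranes (0.8–1.2 mg protein) incubated in triplicate 15 min at 4 °C in 0.05 M Tris-citrate pH 7.1 with 0.005 μM [3H]GABA and analogue (up to 100 μM). Displacement used to derive IC50; each concentration mean of three experiments.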

Gamma-aminobutyric acid receptor subunit gamma-1, sequence (P23574 whole entry): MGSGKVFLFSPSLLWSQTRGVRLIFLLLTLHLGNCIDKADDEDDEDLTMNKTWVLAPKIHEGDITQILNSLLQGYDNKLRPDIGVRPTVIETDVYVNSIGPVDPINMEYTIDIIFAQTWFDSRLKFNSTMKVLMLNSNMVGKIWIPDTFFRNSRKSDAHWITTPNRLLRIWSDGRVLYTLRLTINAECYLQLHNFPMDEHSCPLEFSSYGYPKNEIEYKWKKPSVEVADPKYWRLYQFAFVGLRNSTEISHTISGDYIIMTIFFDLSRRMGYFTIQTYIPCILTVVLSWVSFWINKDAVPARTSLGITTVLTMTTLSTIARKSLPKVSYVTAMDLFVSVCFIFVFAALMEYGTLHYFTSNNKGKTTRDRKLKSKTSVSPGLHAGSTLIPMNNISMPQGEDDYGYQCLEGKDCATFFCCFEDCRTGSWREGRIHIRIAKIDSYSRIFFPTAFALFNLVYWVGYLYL

Row | Compound | IC50 (GABA transporter [1]) [nM] | Relative potency (Felis catus [2]) | Relative potency (Felis catus [3]) | IC50 (GABA transporter [4]) [nM] | IC50 [5] [nM] | IC50 [6] [nM] | IC50 [7] [nM] | Relative potency (Felis catus [8]) | IC50 [9] [nM]
1 | NC[C@H]1CC(=O)NO1 | 70000 | Active |  |  |  |  |  |  | 
2 | NCc1cc(O)no1 [MUSCIMOL] |  |  | Active | 320000 |  |  |  |  | 
3 | NC[C@H]1CC(O)=NO1 |  |  |  |  | 140 | 540 | 250 |  | 
4 | NC[C@@H](O)CC(=O)O |  |  |  | 29000 | 200 | 900 | 400 | Partially active | 
5 | NCC1CC(=O)NO1 (racemic) |  |  | Active | 130000 | 5 | 18 |  |  | 8
6 | NC[C@H](O)CC(=O)O | 67000 |  |  |  | 300 | 1900 |  | Partially active | 1000
7 | NCc1cc(=O)[nH]o1 [MUSCIMOL] |  |  |  |  | 5 | 6 | 6 |  | 
8 | NC[C@@H]1CC(=O)NO1 |  |  | Active | > 500000 | 3 | 8 | 4 |  | 
